Data: ChEMBL document CHEMBL1155261, “Synthesis and biological evaluation of SANT-2 and analogues as inhibitors of the hedgehog signaling pathway” (Bioorg Med Chem, 2009)

What was measured:
[1] = molecular target: Sonic hedgehog protein (Mus musculus) (UniProt Q62226); assay: Ratio of compound IC50 to cyclopamine IC50 for inhibition of SHH in mouse Shh-Light2 cells; type: functional, cell-based; details: Shh Light II
Oryzias latipes [2] = assay: Teratogenic activity in Oryzias latipes CAB embryo assessed as induction of cyclopia phenotype at 0.01 to 100 uM; type: organism-based; details: in vivo
Summary of the method: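 CAB-strain medaka kept at 26 °C on a 14:10 h light/dark cycle. Fertilized eggs exposed from 4–5 hpf to 5 days post fertilisation at 26 °C in tap water (pH 8–8.2) with 0.1% methylene blue. Compounds added from ethanol stocks at 1% final solvent; controls received 1% ethanol. Embryos inspected visually for cyclopia (reduced eye distance).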

Oryzias latipes [3] = assay: Teratogenic activity in Oryzias latipes embryo assessed as induction of cyclopia phenotype at 12.5 uM; type: organism-based; details: in vivo
Summary of the method: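 Medaka (CAB strain) fertilized eggs, collected within 1–2 h post fertilization, exposed from 4–5 hpf to 5 days post fertilisation at 26 °C in tap water (pH 8–8.2) with 0.1% methylene blue; compounds added from ethanol stocks, final 1% ethanol, controls 1% ethanol. Tested range 0.01–100 µM. Embryos visually scored for cyclopia (reduced eye distance).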

Ratio IC50 [1] | SMILES | Activity (Oryzias latipes [2]) | Activity (Oryzias latipes [3])
5.9 | O=C(Nc1ccc(Cl)c(-c2nc3ccccc3[nH]2)c1)c1ccc(Cl)cc1 | – | –
6.9 | CN(C)c1ccc(C(=O)Nc2ccc(Cl)c(-c3nc4ccccc4[nH]3)c2)cc1 | – | –
1.5 | COc1ccccc1C(=O)Nc1ccc(Cl)c(-c2nc3ccccc3[nH]2)c1 | – | –
1 | CCOc1cc(C(=O)Nc2cccc(-c3nc4ccccc4[nH]3)c2)cc(OCC)c1OCC | – | –
11 | COc1ccc(C(=O)Nc2ccc(Cl)c(-c3nc4ccccc4[nH]3)c2)cc1 | – | –
7.1 | N#Cc1ccc(C(=O)Nc2ccc(Cl)c(-c3nc4ccccc4[nH]3)c2)cc1 | – | –
– | COc1cc(C(=O)Nc2ccc(Cl)c(-c3nc4ccccc4[nH]3)c2)cc(OC)c1OC | Non-toxic | –
– | CCOc1cc(C(=O)Nc2ccc(Cl)c(-c3nc4ccccc4[nH]3)c2)cc(OCC)c1OCC | Non-toxic | –
5.2 | O=C(Nc1ccc(Cl)c(-c2nc3ccccc3[nH]2)c1)c1ccc(F)cc1 | – | –
8 | O=C(Nc1ccc(Cl)c(-c2nc3ccccc3[nH]2)c1)c1ccccc1 | – | –
11 | O=C(Nc1ccc(Cl)c(-c2nc3ccccc3[nH]2)c1)c1cccc(C(F)(F)F)c1 | Non-toxic | –

SMILES | Ratio IC50 [1] | Activity (Oryzias latipes [2]) | Activity (Oryzias latipes [3])
CC1=C2C[C@H]3[C@@H](CC=C4C[C@@H](O)CC[C@@]43C)[C@@H]2CC[C@]12O[C@@H]1C[C@H](C)CN[C@H]1[C@H]2C [CYCLOPAMINE] | 11 | Non-toxic | Toxic
